Assay results as given in ChEMBL document CHEMBL4024779, “Novel Terminal Bipheny-Based Diapophytoene Desaturases (CrtN) Inhibitors as Anti-MRSA/VISR/LRSA Agents with Reduced hERG Activity” (J Med Chem, 2018).
Positions count from the first letter of the chain named. pIC50: −log10 of the molar value. ≈ marks a conversion by molar mass, not a printed value. Calls of active or inactive are those of the source. The rule behind the calls is not given here.

How the values were obtained:
Nannizzia gypsea = assay: In vitro antifungal activity against Microsporum gypseum after 7 days by serial dilution method; format: functional; conditions: 168 h
[1] = Aqueous solubility of compound after 24 hrs by HPLC method; format: physicochemical
[2] = Inhibition of CrtN in methicillin-resistant Staphylococcus aureus NRS271 assessed as reduction in staphyloxanthin levels after 48 hrs by spectrophotometric method-based pigment inhibition assay
[3] = target: T1, 4,4'-diapophytoene desaturase (4,4'-diaponeurosporene-forming) (Staphylococcus aureus (strain Newman), UniProt O07855); assay: Inhibition of Staphylococcus aureus Newman 6His-tagged CrtN expressed in Escherichia coli BL21 (DE3)/pET28a::CrtN assessed as reduction in staphyloxanthin levels using diapophytoene as substrate after overnight incubation by spectrophotometric analysis; parameters: species or system Staphylococcus aureus subsp. aureus str. Newman
T1 sequence (O07855 whole entry): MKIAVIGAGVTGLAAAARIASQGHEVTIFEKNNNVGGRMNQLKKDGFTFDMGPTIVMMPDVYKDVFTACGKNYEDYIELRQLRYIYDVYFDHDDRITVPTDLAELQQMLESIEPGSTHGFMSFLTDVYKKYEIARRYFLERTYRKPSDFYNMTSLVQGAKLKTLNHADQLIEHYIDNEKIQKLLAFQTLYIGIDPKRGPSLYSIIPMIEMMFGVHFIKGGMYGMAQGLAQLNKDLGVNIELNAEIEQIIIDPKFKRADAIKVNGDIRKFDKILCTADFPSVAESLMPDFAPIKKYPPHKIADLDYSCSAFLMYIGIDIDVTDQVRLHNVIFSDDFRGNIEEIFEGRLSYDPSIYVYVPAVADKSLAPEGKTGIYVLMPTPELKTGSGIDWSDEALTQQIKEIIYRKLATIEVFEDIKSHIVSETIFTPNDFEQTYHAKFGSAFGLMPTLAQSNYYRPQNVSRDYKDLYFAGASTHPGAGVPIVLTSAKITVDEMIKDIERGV

Trichophyton verrucosum = assay: In vitro antifungal activity against Trichophyton verrucosum after 7 days by serial dilution method; format: functional; conditions: 168 h
[4] = target: T2, 4,4'-diapophytoene desaturase (4,4'-diaponeurosporene-forming) (Staphylococcus aureus (strain MW2), UniProt Q8NUQ6); assay: Inhibition of CrtN in methicillin-resistant Staphylococcus aureus USA400 MW2 assessed as reduction in staphyloxanthin levels after 48 hrs by spectrophotometric method-based pigment inhibition assay; parameters: species or system Staphylococcus aureus subsp. aureus MW2
T2 sequence (Q8NUQ6 whole entry): T1 sequence (O07855 whole entry) with R500Q

Trichophyton rubrum = assay: In vitro antifungal activity against Trichophyton rubrum after 7 days by serial dilution method; format: functional; conditions: 168 h
[5] = target: T3, 4,4'-diapophytoene desaturase (4,4'-diaponeurosporene-forming) (Staphylococcus aureus (strain Mu50 / ATCC 700699), UniProt Q99R76); assay: Inhibition of CrtN in methicillin-resistant Staphylococcus aureus Mu50 assessed as reduction in staphyloxanthin levels after 48 hrs by spectrophotometric method-based pigment inhibition assay; parameters: species or system Staphylococcus aureus subsp. aureus Mu50
T3 sequence (Q99R76 whole entry): T1 sequence (O07855 whole entry)

[6] = target: T4, 4,4'-diapophytoene desaturase (4,4'-diaponeurosporene-forming) (Staphylococcus aureus (strain USA300), UniProt Q2FDU6); assay: Inhibition of CrtN in methicillin-resistant Staphylococcus aureus LAC USA300 assessed as reduction in staphyloxanthin levels after 48 hrs by spectrophotometric method-based pigment inhibition assay
T4 sequence (Q2FDU6 whole entry): T1 sequence (O07855 whole entry)

[7] = tested on: Trichophyton mentagrophytes; assay: In vitro antifungal activity against Trichophyton mentagrophytes after 7 days by serial dilution method; format: functional; conditions: 168 h
[8] = target: Voltage-gated inwardly rectifying potassium channel KCNH2 (Homo sapiens, UniProt Q12809); assay: Inhibition of human ERG expressed in CHO cells at -80 mV holding potential after 3 mins by QPatch test; format: cell-based
Voltage-gated inwardly rectifying potassium channel KCNH2, sequence (Q12809 whole entry): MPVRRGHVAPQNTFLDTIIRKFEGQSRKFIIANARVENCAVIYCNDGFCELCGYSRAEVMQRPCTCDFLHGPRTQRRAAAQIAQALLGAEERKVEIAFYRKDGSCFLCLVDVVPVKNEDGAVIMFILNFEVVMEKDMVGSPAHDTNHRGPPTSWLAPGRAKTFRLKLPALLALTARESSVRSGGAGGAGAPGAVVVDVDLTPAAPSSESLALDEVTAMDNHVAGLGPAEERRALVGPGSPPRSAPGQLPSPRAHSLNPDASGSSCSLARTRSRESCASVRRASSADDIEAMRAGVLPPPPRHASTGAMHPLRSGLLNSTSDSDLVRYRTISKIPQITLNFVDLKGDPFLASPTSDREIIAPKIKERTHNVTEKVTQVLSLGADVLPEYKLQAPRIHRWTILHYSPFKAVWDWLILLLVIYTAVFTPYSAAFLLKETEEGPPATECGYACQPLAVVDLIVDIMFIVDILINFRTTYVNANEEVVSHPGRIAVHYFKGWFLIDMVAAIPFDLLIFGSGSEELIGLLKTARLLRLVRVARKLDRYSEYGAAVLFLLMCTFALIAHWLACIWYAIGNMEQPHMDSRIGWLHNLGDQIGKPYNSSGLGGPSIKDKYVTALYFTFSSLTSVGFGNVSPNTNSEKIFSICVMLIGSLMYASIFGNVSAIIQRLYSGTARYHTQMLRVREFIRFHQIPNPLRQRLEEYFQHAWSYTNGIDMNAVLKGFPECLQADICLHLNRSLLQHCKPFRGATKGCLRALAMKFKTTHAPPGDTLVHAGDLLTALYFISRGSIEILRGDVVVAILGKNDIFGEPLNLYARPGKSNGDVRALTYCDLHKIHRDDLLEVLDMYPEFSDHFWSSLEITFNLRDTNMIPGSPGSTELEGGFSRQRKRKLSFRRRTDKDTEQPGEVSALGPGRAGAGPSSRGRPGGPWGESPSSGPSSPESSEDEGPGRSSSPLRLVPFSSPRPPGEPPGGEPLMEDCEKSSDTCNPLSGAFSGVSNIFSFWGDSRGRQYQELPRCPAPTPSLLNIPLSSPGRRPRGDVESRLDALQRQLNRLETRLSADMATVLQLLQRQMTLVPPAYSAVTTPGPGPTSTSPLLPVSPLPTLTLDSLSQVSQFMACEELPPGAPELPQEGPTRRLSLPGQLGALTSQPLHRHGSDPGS

Staphylococcus aureus [9] = assay: Antibacterial activity against Staphylococcus aureus Newman after 24 hrs by broth dilution method; format: functional
[10] = target: 4,4'-diapophytoene synthase (Staphylococcus aureus, UniProt A9JQL9); assay: Inhibition of CrtM in Staphylococcus aureus assessed as reduction in staphyloxanthin levels after 72 hrs by spectrophotometric method
4,4'-diapophytoene synthase, sequence (A9JQL9 whole entry): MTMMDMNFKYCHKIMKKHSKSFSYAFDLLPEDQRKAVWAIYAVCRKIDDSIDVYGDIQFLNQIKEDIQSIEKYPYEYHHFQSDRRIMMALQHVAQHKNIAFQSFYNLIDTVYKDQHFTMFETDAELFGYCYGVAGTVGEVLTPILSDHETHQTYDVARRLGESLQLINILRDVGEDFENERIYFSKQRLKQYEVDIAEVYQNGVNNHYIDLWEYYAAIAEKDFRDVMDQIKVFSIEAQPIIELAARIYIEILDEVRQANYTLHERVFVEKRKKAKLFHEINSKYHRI

Liver = assay: In-vitro intrinsic clearance in human liver microsomes at 2 uM after 60 mins in presence of NADPH by LC-MS/MS method; format: ADME, microsome; conditions: 1 h
[11] = Half life in human liver microsomes at 2 uM after 60 mins in presence of NADPH by LC-MS/MS method; format: ADME, microsome; conditions: liver microsomes
Staphylococcus aureus [12] = assay: In vivo anti-virulence activity against Staphylococcus aureus NRS271 infected in BALB/c mouse model assessed as reduction in bacterial load in kidney at 0.4 mg bid for 4.5 days administered orally 6 hrs post infection by serial dilution method relative to control; format: functional, organism-based
Staphylococcus aureus [13] = assay: In vivo anti-virulence activity against methicillin-resistant Staphylococcus aureus LRSA202 infected in BALB/c mouse model assessed as reduction in bacterial load in kidney at 0.1 mg bid for 3.5 days administered intraperitoneally 6 hrs post infection by serial dilution method relative to control; format: functional, organism-based
Outline: (§1)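 Mice were infected by retro-orbital injection with LRSA56 (5.0 × 10^7 CFU) or LRSA202 (7.0 × 10^7 CFU). Compound was given intraperitoneally 6 h after infection. […] Log10 CFU was counted in kidneys and hearts, with groups compared by two-tailed Mann-Whitney test.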

Staphylococcus aureus [14] = assay: In vivo anti-virulence activity against methicillin-resistant Staphylococcus aureus LRSA202 infected in BALB/c mouse model assessed as reduction in bacterial load in kidney at 0.4 mg bid for 3.5 days administered intraperitoneally 6 hrs post infection by serial dilution method relative to control; format: functional, organism-based; outline: as §1
Staphylococcus aureus [15] = assay: In vivo anti-virulence activity against methicillin-resistant Staphylococcus aureus LRSA202 infected in BALB/c mouse model assessed as reduction in bacterial load in heart at 0.1 mg bid for 3.5 days administered intraperitoneally 6 hrs post infection by serial dilution method relative to control; format: functional, organism-based; outline: as §1
Staphylococcus aureus [16] = assay: In vivo anti-virulence activity against methicillin-resistant Staphylococcus aureus Mu50 infected in BALB/c mouse model assessed as reduction in bacterial load in heart at 0.4 mg bid for 4.5 days administered intraperitoneally 6 hrs post infection by serial dilution method; format: functional, organism-based
Staphylococcus aureus [17] = assay: In vivo anti-virulence activity against methicillin-resistant Staphylococcus aureus LRSA202 infected in BALB/c mouse model assessed as reduction in bacterial load in heart at 0.4 mg bid for 3.5 days administered intraperitoneally 6 hrs post infection by serial dilution method relative to control; format: functional, organism-based; outline: as §1
Staphylococcus aureus [18] = assay: In vivo anti-virulence activity against methicillin-resistant Staphylococcus aureus NRS271 infected in BALB/c mouse model assessed as reduction in bacterial load in heart at 0.4 mg bid for 4.5 days administered intraperitoneally 6 hrs post infection by serial dilution method; format: functional, organism-based
Staphylococcus aureus [19] = assay: In vivo anti-virulence activity against Staphylococcus aureus Mu50 infected in BALB/c mouse model assessed as reduction in bacterial load in kidney at 0.4 mg bid for 4.5 days administered […] 6 hrs post infection by serial dilution method relative to control; format: functional, organism-based
Staphylococcus aureus [20] = assay: In vivo anti-virulence activity against methicillin-resistant Staphylococcus aureus LRSA56 infected in BALB/c mouse model assessed as reduction in bacterial load in kidney at 0.4 mg bid for 3.5 days administered intraperitoneally 6 hrs post infection by serial dilution method relative to control; format: functional, organism-based; outline: as §1
Staphylococcus aureus [21] = assay: In vivo anti-virulence activity against methicillin-resistant Staphylococcus aureus LRSA56 infected in BALB/c mouse model assessed as reduction in bacterial load in heart at 0.4 mg bid for 3.5 days administered intraperitoneally 6 hrs post infection by serial dilution method relative to control; format: functional, organism-based; outline: as §1
[22] = target: T5, 4,4'-diapophytoene desaturase (4,4'-diaponeurosporene-forming) (Staphylococcus aureus (strain MW2)) (UniProt Q8NUQ6); assay: Inhibition of CrtN in methicillin-resistant Staphylococcus aureus USA400 MW2 assessed as increase in H2O2-induced bacterial death by measuring survival rate preincubated for 24 hrs followed by H2O2 addition measured after 30 mins by serial dilution method (reference value: 28.7%); conditions: Staphylococcus aureus subsp. aureus MW2
T5 sequence (whole entry): T1 sequence (O07855 whole entry) with R500Q
Outline: (§2)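 Bacteria pretreated with 1 µM inhibitor or mock; N-acetylcysteine-treated cells served as control. Cells then exposed to 1.5% H2O2, and percent survival determined.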

[23] = target: T6, 4,4'-diapophytoene desaturase (4,4'-diaponeurosporene-forming) (Staphylococcus aureus (strain USA300)) (UniProt Q2FDU6); assay: Inhibition of CrtN in methicillin-resistant Staphylococcus aureus LAC USA300 assessed as increase in H2O2-induced bacterial death by measuring survival rate preincubated for 24 hrs followed by H2O2 addition measured after 30 mins by serial dilution method (reference value: 29.0%); outline: as §2
T6 sequence (whole entry): T1 sequence (O07855 whole entry)

Staphylococcus aureus [24] = assay: Chemo-sensitization activity in non-pigmented Staphylococcus aureus Newman assessed as increase in H2O2-induced bacterial death by measuring survival rate pre-incubated for 24 hrs followed by H2O2 addition measured after 30 mins by serial dilution method (reference value: 33.3%); format: functional
Outline: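 S. aureus Newman was pre-incubated with 1 µM compound, with N-acetylcysteine as antioxidant control, or mock-treated. Cells were then exposed to 1.5% H2O2. Percent bacterial survival was compared with the mock-treated culture.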

[25] = target: T7, 4,4'-diapophytoene desaturase (4,4'-diaponeurosporene-forming) (Staphylococcus aureus (strain Mu50 / ATCC 700699)) (UniProt Q99R76); assay: Inhibition of CrtN in methicillin-resistant Staphylococcus aureus Mu50 assessed as increase in H2O2-induced bacterial death by measuring survival rate at preincubated for 24 hrs followed by H2O2 addition measured after 30 mins by serial dilution method (reference value: 29.0%); conditions: Staphylococcus aureus subsp. aureus Mu50; outline: as §2
T7 sequence (whole entry): T1 sequence (O07855 whole entry)

Question: Which MIC80 (Nannizzia gypsea) does the source give for `CN(C/C=C/c1ccc(C(F)(F)F)cc1)Cc1cccc2ccoc12.Cl` here?
Answer: 32 µg/mL

Question: And the solubility at 24 h [1]?
Answer: 10000 µg/mL

Question: And the pIC50 [2]?
Answer: 8.17

Question: And the pIC50 [3]?
Answer: 6.52

Question: And the MIC80 (Trichophyton verrucosum)?
Answer: > 64 µg/mL

Question: What about the pIC50 [4] of the same compound?
Answer: 8.47

Question: What about the MIC80 (Trichophyton rubrum) of the same compound?
Answer: 16 µg/mL

Question: What about the pIC50 [5] of the same compound?
Answer: 9.40

Question: What about the pIC50 [6] of the same compound?
Answer: 8.26

Question: And the MIC80 [7]?
Answer: > 64 µg/mL

Question: What about the pIC50 [8] of the same compound?
Answer: 5.43

Question: Which MIC (Staphylococcus aureus [9]; Staphylococcus aureus, Newman, 24 h, read-out: MIC) does the source give for `CC[C@H]1OC(=O)[C@H](C)[C@@H](O[C@H]2C[C@@](C)(OC)[C@@H](O)[C@H](C)O2)[C@H](C)[C@@H](O[C@@H]2O[C@H](C)C[C@H](N(C)C)[C@H]2O)[C@](C)(O)C[C@@H](C)C(=O)[C@H](C)[C@@H](O)[C@]1(C)O` [ERYTHROMYCIN] here?
Answer: 0.125 µg/mL (≈ 0.17 µM)

Question: With `O=P(O)(O)C(CCCc1cccc(Oc2ccccc2)c1)S(=O)(=O)O` (centres undefined) as the compound, how does the pIC50 [10] read?
Answer: 6.96

Question: With `Cc1ncc2n1-c1ccc(Cl)cc1C(c1ccccc1F)=NC2` [MIDAZOLAM] as the compound, how does the CLH (Liver) read?
Answer: 330 µL/min/mg

Question: And the half-life at 2 µM [11]?
Answer: 4.2 min

Question: Which results are given for `CC(=O)NC[C@H]1CN(c2ccc(N3CCOCC3)c(F)c2)C(=O)O1`?
Answer: Activity (Staphylococcus aureus [12]): Active; Activity (Staphylococcus aureus [13]): Active; Activity (Staphylococcus aureus [14]): Active; Activity (Staphylococcus aureus [15]): Active; Activity (Staphylococcus aureus [16]): Active; Activity (Staphylococcus aureus [17]): Active; Activity (Staphylococcus aureus [18]): Active; Activity (Staphylococcus aureus [19]): Active

Question: Which Activity (Staphylococcus aureus [14]) does the source give for `CN[C@H](CC(C)C)C(=O)N[C@H]1C(=O)N[C@@H](CC(N)=O)C(=O)N[C@H]2C(=O)N[C@H]3C(=O)N[C@H](C(=O)N[C@H](C(=O)O)c4cc(O)cc(O)c4-c4cc3ccc4O)[C@H](O)c3ccc(c(Cl)c3)Oc3cc2cc(c3O[C@@H]2O[C@H](CO)[C@@H](O)[C@H](O)[C@H]2O[C@H]2C[C@](C)(N)[C@H](O)[C@H](C)O2)Oc2ccc(cc2Cl)[C@H]1O` here?
Answer: Active

Question: And the Activity (Staphylococcus aureus [20])?
Answer: Active

Question: What about the Activity (Staphylococcus aureus [16]) of the same compound?
Answer: Active

Question: What about the Activity (Staphylococcus aureus [17]) of the same compound?
Answer: Active

Question: And the Activity (Staphylococcus aureus [21])?
Answer: Active

Question: And the Activity (Staphylococcus aureus [19])?
Answer: Active

Question: Which MIC (Staphylococcus aureus [9]) does the source give for `OO` [HYDROGEN PEROXIDE] here?
Answer: 0.15%

Question: For `CC(=O)N[C@@H](CS)C(=O)O` [ACETYLCYSTEINE], which Survival [22] is on record?
Answer: 54.3%

Question: And the Survival [23]?
Answer: 52%

Question: And the Survival (Staphylococcus aureus [24])?
Answer: 51.3%

Question: And the Survival [25]?
Answer: 53%
